Results on 19 compounds are retold here after ChEMBL document CHEMBL5506001 (J Med Chem, 2024).

Data set [1] is filed under the species Bos taurus. Description: Activation of full-length myosin ATPase activity in bovine Cardiomyofibril in presence of CaCl2 and ATP by HTS assay. It counts as tissue-based. In outline:
(§1)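 Calcium-stimulated ATPase activity of cardiac myofibrils (bovine), slow skeletal myofibrils (bovine masseter), fast skeletal myofibrils (rabbit) or chicken gizzard smooth muscle myosin; 10-point dose response up to 40 μM.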

The species entered for data set [2] is Oryctolagus cuniculus. Nature of the data set: Activation of Myosin S1 ATPase activity in rabbit fast skeletal myofibrils at 40 uM in presence of bovine cardiac thin filament. Format: tissue-based. The conditions noted are these: filed as activator.
Data set [3] is filed under the species Bos taurus. Description: Activation of Myosin S1 ATPase activity in bovine Cardiomyofibril at 40 uM in presence of bovine cardiac thin filament. Format: tissue-based. The conditions noted are these: filed as activator.
In data set [4] the target is cGMP-inhibited 3',5'-cyclic phosphodiesterase 3A (Homo sapiens, UniProt Q14432). Description: Inhibition of PDE3A (unknown origin) using cAMP as substrate preincubated for 20 mins followed by substrate addition measured after 30 mins by HTS assay. In outline:
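PDE3A preincubated with compound in 50 mM Tris, 5 mM MgCl₂, pH 7.5, for 20 min at room temperature. Then 0.2 µM cAMP substrate added for 30 min at room temperature, followed by a PDELight stop/detection mix.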

Data set [5] deals with Cardiac muscle cell. Description: Induction of Sprague-Dawley rat Cardiomyocyte contractility assessed as increase in myocyte fractional shortening at 10 uM incubated for 5 mins by imaging analysis. It counts as functional, cell-based.
The species named for data set [6] is Bos taurus. Description: Activation of full-length myosin ATPase activity in bovine slow skeletal myofibrils at 0.01 to 100 uM in presence of CaCl2 and ATP by HTS assay. It counts as tissue-based. The conditions noted are these: dose 0.01-100 µM.
Data set [7] has as its system Cardiac muscle cell. Nature of the data set: Induction of Sprague-Dawley rat Cardiomyocyte contractility by measuring myocyte relaxation velocity at 10 uM incubated for 5 mins by imaging analysis. Format: functional.
Data set [8] can be described thus: Solubility of compound at pH 6.8 incubated for 12 hrs by HPLC analysis. Format: physicochemical. Particulars: buffer, pH 6.8, 12 h. The procedure, abridged:
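Agitated 12 h at room temperature in pH 6.8 monopotassium phosphate JP2 buffer, filtered, quantified by HPLC against a standard.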

Data set [9] is filed under the species Gallus gallus. Description: Activation of full-length myosin ATPase activity in chicken Gizzard at 0.01 to 40 uM in presence of CaCl2 and ATP by HTS assay. Particulars: dose 0.01-40 µM.
The species named for data set [10] is Bos taurus. Nature of the data set: Activation of full-length myosin ATPase activity in bovine Cardiomyofibril at 0.01 to 100 uM in presence of CaCl2 and ATP by HTS assay. It counts as tissue-based. Particulars: dose 0.01-100 µM.
The species named for data set [11] is Oryctolagus cuniculus. Particulars: Fast skeletal myofibrils.
For data set [12], the species on record is Oryctolagus cuniculus. Nature of the data set: Activation of full-length myosin ATPase activity in rabbit fast skeletal myofibrils at 0.01 to 40 uM in presence of CaCl2 and ATP by HTS assay. Particulars: dose 0.01-40 µM.
Data set [13] concerns Cardiac muscle cell. Description: Induction of Sprague-Dawley rat Cardiomyocyte contractility assessed as increase in myocyte relaxation time at 10 uM incubated for 5 mins by imaging analysis relative to control. It counts as functional. The arrangement: scale not given: the % may be the effect or the level left.
Data set [14] concerns Cardiac muscle cell. Description: Induction of Sprague-Dawley rat Cardiomyocyte contractility by measuring myocyte relaxation time at 10 uM incubated for 5 mins by imaging analysis. Format: functional.
In data set [15] the test system is Cardiac muscle cell. Description: Induction of Sprague-Dawley rat Cardiomyocyte contractility assessed as increase in myocyte relaxation velocity at 10 uM incubated for 5 mins by imaging analysis relative to control. It counts as functional. The arrangement: scale not given: the % may be the effect or the level left.
For data set [16], the species on record is Gallus gallus. Particulars: Gizzard.
The species entered for data set [17] is Bos taurus. Description: Activation of full-length myosin ATPase activity in bovine slow skeletal myofibrils in presence of CaCl2 and ATP by HTS assay. It counts as tissue-based. Particulars: filed as activator. The procedure, abridged:
as §1

A short description of data set [18]: Volume of distribution in Sprague-Dawley rat at 0.5 mg/kg,iv administered as bolus injection measured after 24 hrs by HPLC analysis. It counts as ADME, organism-based. Particulars: in vivo. The procedure, abridged:
(§2)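 Male Sprague-Dawley rats given a single intravenous bolus; blood sampled from just before dosing to 24 h after; compound in blood or plasma measured by HPLC against a standard.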

The nature of data set [19]: Half life in Sprague-Dawley rat at 0.5 mg/kg,iv administered as bolus injection measured after 24 hrs by HPLC analysis. It counts as ADME, organism-based. Particulars: in vivo. The procedure, abridged:
as §2

Data set [20] can be described thus: Clearance in Sprague-Dawley rat at 0.5 mg/kg,iv administered as bolus injection measured after 24 hrs by HPLC analysis. Particulars: in vivo. Format: ADME, organism-based. The procedure, abridged:
as §2

Data set [21] in a line: Plasma protein binding in rat assessed as unbound fraction at 5 uM incubated for 6 hrs by equilibrium dialysis based HPLC analysis. Format: ADME, cell-free. The procedure, abridged:
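Equilibrium dialysis: compound added at 5 μM to the buffer chamber, shaken against rat plasma for 6 h at 37 °C. Both chambers analysed by HPLC against standards; reported as % unbound.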
For orientation: In equilibrium dialysis only unbound substance equilibrates across the membrane.

≈ marks a conversion by molar mass, not a printed value. Calls of active or inactive are those of the source. The rule behind the calls is not given here. Bounds are passed on as bounds.

cGMP-inhibited 3',5'-cyclic phosphodiesterase 3A, sequence (Q14432 whole entry): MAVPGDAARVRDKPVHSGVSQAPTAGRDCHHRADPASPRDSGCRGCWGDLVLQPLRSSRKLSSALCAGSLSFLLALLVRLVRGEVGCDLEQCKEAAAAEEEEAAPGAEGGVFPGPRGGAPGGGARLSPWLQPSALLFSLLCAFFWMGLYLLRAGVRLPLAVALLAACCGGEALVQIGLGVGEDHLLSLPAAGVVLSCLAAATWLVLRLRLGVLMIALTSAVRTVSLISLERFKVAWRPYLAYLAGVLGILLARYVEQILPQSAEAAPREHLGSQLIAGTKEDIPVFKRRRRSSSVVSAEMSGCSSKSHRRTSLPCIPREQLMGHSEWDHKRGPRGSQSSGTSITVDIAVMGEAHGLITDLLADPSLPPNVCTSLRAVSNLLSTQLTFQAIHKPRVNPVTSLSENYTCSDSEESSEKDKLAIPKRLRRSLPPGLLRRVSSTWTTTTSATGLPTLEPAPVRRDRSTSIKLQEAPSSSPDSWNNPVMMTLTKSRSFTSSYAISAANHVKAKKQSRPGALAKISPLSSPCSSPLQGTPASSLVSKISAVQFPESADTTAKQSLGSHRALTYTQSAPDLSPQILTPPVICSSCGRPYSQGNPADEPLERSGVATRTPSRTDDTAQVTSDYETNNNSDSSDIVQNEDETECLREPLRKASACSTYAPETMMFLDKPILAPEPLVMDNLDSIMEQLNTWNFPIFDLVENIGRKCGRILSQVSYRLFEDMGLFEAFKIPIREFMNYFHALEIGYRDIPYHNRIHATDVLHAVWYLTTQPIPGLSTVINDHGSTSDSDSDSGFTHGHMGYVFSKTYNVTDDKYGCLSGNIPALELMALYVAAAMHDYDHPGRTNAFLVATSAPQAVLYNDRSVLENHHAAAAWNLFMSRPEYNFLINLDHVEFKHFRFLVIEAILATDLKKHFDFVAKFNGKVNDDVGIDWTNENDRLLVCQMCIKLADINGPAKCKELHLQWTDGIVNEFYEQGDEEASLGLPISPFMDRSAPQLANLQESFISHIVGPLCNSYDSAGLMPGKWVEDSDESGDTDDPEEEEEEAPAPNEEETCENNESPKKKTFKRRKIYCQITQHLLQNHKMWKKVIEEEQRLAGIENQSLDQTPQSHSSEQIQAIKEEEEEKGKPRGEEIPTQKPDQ

Consider `O=c1[nH]c(=O)c2cc(S(=O)(=O)Nc3ccc(-c4ccccc4)cn3)ccc2[nH]1`, for which, in the data set filed under Bos taurus [1] (filed as activator), the EC40 amounted to 18 µM.

For `O=c1[nH]c2ccc(S(=O)(=O)Nc3ccc(-c4ccccc4)cc3)cc2[nH]1`, the outcome in the data set listed under Oryctolagus cuniculus [2] and in the data set listed under Bos taurus [3] was Active. In the data set listed under Bos taurus [1] (filed as activator), the EC40 is 5.5 µM.

Regarding `Cn1c(=O)[nH]c(=O)c2cc(S(=O)(=O)Nc3ccc(N4CCCCC4)nc3)ccc21`, the EC40 in the data set filed under Bos taurus [1] is over 30 µM.

Turning to `Cc1nc2ccc(S(=O)(=O)Nc3ccc(N4C[C@H](C)C[C@@H](C)C4)nc3)cc2c(=O)[nH]1`, the IC50 in data set [4] was over 40 µM. Besides, the EC40 in the data set listed under Bos taurus [1] (filed as activator) was found to be 4.5 µM.

As to `Cn1c(=O)[nH]c(=O)c2cc(S(=O)(=O)Nc3ccc(-c4ccccc4)cc3)ccc21`, 4.6 µM corresponded to half-maximal inhibition in data set [4] (IC50). The EC40 in the data set filed under Bos taurus [1] (filed as activator) was under 0.1 µM.

For `O=c1[nH]c(=O)c2cc(S(=O)(=O)Nc3ccc(-c4ccccc4)nc3)ccc2[nH]1`, the EC40 in the data set listed under Bos taurus [1] (filed as activator) turned out to be 5.3 µM.

Regarding `CN(c1ccc(-c2ccccc2)cc1)S(=O)(=O)c1ccc2[nH]c(=O)[nH]c(=O)c2c1`, in the data set listed under Bos taurus [1], the EC40 is over 39 µM.

For the compound `O=c1[nH]c(=O)c2cc(S(=O)(=O)Nc3ccccc3)ccc2[nH]1`, the EC40 in the data set listed under Bos taurus [1] was over 39 µM.

Consider `O=c1[nH]c(=O)c2cc(S(=O)(=O)Nc3cnc(-c4ccccc4)nc3)ccc2[nH]1`, for which the EC40 in the data set filed under Bos taurus [1] is over 39 µM.

Turning to `C[C@@H]1CCCN(c2ccc(NS(=O)(=O)c3ccc4c(c3)c(=O)[nH]c(=O)n4C)cn2)C1`, in the data set listed under Bos taurus [1] (filed as activator), the EC40 amounted to 4.3 µM.

`O=c1[nH]c(=O)c2cc(S(=O)(=O)Nc3ccc(N4CCCCCC4)cc3)ccc2[nH]1`: the result in the data set with Cardiac muscle cell [5], in the data set listed under Oryctolagus cuniculus [2] and in the data set filed under Bos taurus [3] was Active. Further, the outcome in the data set filed under Bos taurus [6], in the data set listed under Gallus gallus [9], in the data set filed under Bos taurus [10] and in the data set filed under Oryctolagus cuniculus [12] was inactive. Moreover, the Activity is 55.4 um/s in the data set on Cardiac muscle cell [7], 30% in the data set with Cardiac muscle cell [13] and 23% with Cardiac muscle cell [15]. In data set [4], this compound registered an IC50 of 2.3 µM. Also, the solubility in [8] turned out to be 2.3 µM (≈ 0.953 µg/mL). Besides, the EC40 in the data set listed under Oryctolagus cuniculus [11] is over 39.2 µM; in the data set filed under Bos taurus [1] (filed as activator), 1.1 µM; in the data set filed under Gallus gallus [16], over 39.2 µM; in the data set filed under Bos taurus [17], 1.7 µM. The same compound displayed a Time in the data set on Cardiac muscle cell [14] of 0.308 s.

`O=c1[nH]c(=O)c2cc(S(=O)(=O)Nc3ccc(-c4ccccc4)cc3)ccc2[nH]1` gave an IC50 in data set [4] of 4.6 µM. In addition, the solubility in data set [8] was 2.4 µM (≈ 0.944 µg/mL). For the same compound, the EC40 was over 39.2 µM in the data set listed under Oryctolagus cuniculus [11], under 0.1 µM in the data set filed under Bos taurus [1] (filed as activator), over 39.2 µM in the data set filed under Gallus gallus [16] and under 0.1 µM in the data set listed under Bos taurus [17].

In the case of `Cc1nc2cc(OCCN3CCOCC3)c(S(=O)(=O)Nc3ccc(N4C[C@H](C)C[C@@H](C)C4)nc3)cc2c(=O)[nH]1`, in data set [18], the Vd came to 3.8 L/kg. The compound further came in with a t1/2 in data set [19] of 0.6 h. The IC50 in data set [4] is over 40 µM. In data set [20], this compound came in with a clearance of 7.1 mL/min/kg. Also, the fraction unbound at 6 h, 5 µM in [21] came to 0.037. Also, the EC40 in the data set filed under Bos taurus [1] (filed as activator) is 0.7 µM.

Turning to `C[C@@H]1C[C@H](C)CN(c2ccc(NS(=O)(=O)c3ccc4c(c3)c(=O)[nH]c(=O)n4C)cn2)C1`, the EC40 in the data set filed under Bos taurus [1] (filed as activator) was found to be 11.1 µM.

On to `C[C@@H]1C[C@@H](C)CN(c2ccc(NS(=O)(=O)c3ccc4c(c3)c(=O)[nH]c(=O)n4C)cn2)C1`, for which the EC40 in the data set listed under Bos taurus [1] (filed as activator) turned out to be 0.5 µM.

Turning to `C[C@H]1CCCN(c2ccc(NS(=O)(=O)c3ccc4c(c3)c(=O)[nH]c(=O)n4C)cn2)C1`, in the data set filed under Bos taurus [1], the EC40 was over 33 µM.

With `COc1cc2nc(C)[nH]c(=O)c2cc1S(=O)(=O)Nc1ccc(N2C[C@H](C)C[C@@H](C)C2)nc1`, the t1/2 in data set [19] came to 2.3 h. In data set [4], this compound returned an IC50 of over 40 µM. In addition, the clearance in [20] amounted to 0.1 mL/min/kg. In addition, in [21], the fraction unbound at 6 h, 5 µM was determined as 0.008. Besides, in the data set filed under Bos taurus [1] (filed as activator), the EC40 is 0.7 µM.

Regarding `C[C@H]1C[C@H](C)CN(c2ccc(NS(=O)(=O)c3ccc4c(c3)c(=O)[nH]c(=O)n4C)cn2)C1`, the EC40 in the data set listed under Bos taurus [1] (filed as activator) is 21.9 µM.

As to `CNc1cc2nc(C)[nH]c(=O)c2cc1S(=O)(=O)Nc1ccc(N2C[C@H](C)C[C@@H](C)C2)nc1`, in data set [18], the Vd amounted to 1.8 L/kg. The same compound displayed a t1/2 in [19] of 1.1 h. Moreover, in data set [4], the IC50 is over 40 µM. The same compound returned a clearance in [20] of 3.3 mL/min/kg. Also, the fraction unbound at 6 h, 5 µM in data set [21] stood at 0.012. In addition, the EC40 in the data set filed under Bos taurus [1] (filed as activator) is 1.4 µM.

The IC50 is the point on the concentration scale where inhibition reaches its midpoint. As usually defined, the solubility is the dissolved amount per volume that the medium holds. As a reminder, the Vd is the apparent volume that relates the amount in the body to the concentration in plasma or blood. Broadly, the clearance is the rate of elimination divided by the concentration. What is called fraction unbound is free concentration divided by total concentration.
